# Experimental data of several laboratories.
# Each line is one published result; the experiments were not run side by side.
# Observed: thermal stability
# Technique: DSF
# GAK: Cyclin-G-associated kinase (GAK, Homo sapiens, UniProt O14976)
# DCLK1: Serine/threonine-protein kinase DCLK1 (DCLK1, Homo sapiens, UniProt O15075)
# lecA: PA-I galactophilic lectin (lecA, Pseudomonas aeruginosa, UniProt Q05097)
# SIRT2: NAD-dependent protein deacetylase sirtuin-2 (SIRT2, Homo sapiens, UniProt Q8IXJ6)
SMILES,target,concentration,ΔTm [°C]
COc1ccc2nccc(Nc3cc(OC)c(OC)c(OC)c3)c2c1,GAK,10 µM,6
Cn1c2c(c3ccc(Cl)c(Cl)c31)C(C#N)C1(CCCC1)NC2=O (centres unmarked),DCLK1,10 µM,0
Cc1ccc(O)c(O)c1,lecA,4 mM,-11
Cn1c2c(c3ccc(Cl)c(Cl)c31)C(C#N)C(C)(C)NC2=O (centres unmarked),DCLK1,10 µM,0.4
COCCn1cc(COc2cccc(Cc3cnc(NC(=O)CSc4nc(-c5ccccc5)cc(-c5ccccc5)n4)s3)c2)nn1,SIRT2,25 µM,1.4
O=C(c1ccccc1)c1ccc(O)c(O)c1,lecA,4 mM,0.4
FC(F)(F)c1ccc2nccc(Nc3cccc(I)c3)c2c1,GAK,10 µM,2.6
Cc1ccc(Cn2cc(COc3cccc(Cc4cnc(NC(=O)CSc5nc(C)cc(C)n5)s4)c3)nn2)cc1,SIRT2,25 µM,5.35
